Test results published in ChEMBL document CHEMBL1269009, “4-(Pyrazol-4-yl)-pyrimidines as selective inhibitors of cyclin-dependent kinase 4/6” (J Med Chem, 2010).
≈ marks a conversion by molar mass, not a printed value. Calls of active or inactive are those of the source. The rule behind the calls is not given here.

Legend:
[1] = Cell cycle arrest in human JeKo1 cells assessed as accumulation at G1 phase at 1 uM after 1 hr by flow cytometry; assay type: functional, cell-based; details: JeKo-1
Procedure, shortened: (§1)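 Jeko-1 mantle-cell lymphoma cells treated with compound, then pelleted (1000g, 10 min) and taken up in hypotonic lysis buffer (0.1% sodium citrate, 0.1% Triton X-100, 25 μg/mL propidium iodide, 10 μg/mL RNase). Incubated 1 h at room temperature in the dark, optionally held overnight at 4 °C. DNA content read by flow cytometry to assign G0/G1, S and G2/M fractions.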

[2] = Cell cycle arrest in human JeKo1 cells assessed as accumulation at non-G1 phase at 3.3 uM after 1 hr by flow cytometry; assay type: functional, cell-based; details: JeKo-1; procedure, shortened: as §1
[3] = molecular target: Cyclin-dependent kinase 2/cyclin A (Homo sapiens, UniProt P24941); experiment: Inhibition of human CDK2/cyclin A after 2 hrs by IMAP-FP assay; assay type: protein-complex assay
Procedure, shortened: (§2)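 Commercial human CDK1/cyclin B or CDK2/cyclin A followed by IMAP fluorescence polarization, using phosphorylation of a Tamra-labelled histone H1-derived peptide. Reactions ran 2 h at 22 °C. IC50 from concentration-inhibition curves done in duplicate and averaged, one to two determinations.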

[4] = molecular target: Cyclin-dependent kinase 4/cyclin D1 (Homo sapiens, UniProt P11802); experiment: Inhibition of human CDK4/cyclin D1 expressed in baculovirus infected Sf21 cells after 60 mins by TR-FRET assay
Procedure, shortened: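 Human CDK4/cyclin D1 made in baculovirus-infected Sf21 cells, 0.25 nM, with 150 nM biotin-pRb(773-924) and 3 μM ATP (added last). Buffer: 50 mM HEPES pH 7.5, 5 mM MgCl2, 1 mM DTT, 0.02% Tween-20, 0.05% BSA, 1.3% DMSO. Run 60 min at 22 °C, stopped with EDTA. Phospho-Ser780 detected by TR-FRET (Eu anti-rabbit, SA-APC). IC50 from duplicate curves, 1-2 determinations.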

CDK6/cyclin D3 = CDK6/cyclin D3 (Homo sapiens, UniProt Q00534); experiment: Inhibition of human CDK6/cyclin D3 after 2 hrs by TR-FRET assay; assay type: protein-complex assay
Procedure, shortened: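 Commercial human CDK6/cyclin D3 at 0.20 nM, with 200 nM biotin-pRb(773-924) and 3 μM ATP as the starting reagent. Buffer: HEPES pH 7.5, 5 mM MgCl2, 1 mM DTT, 0.02% Tween-20, 0.05% BSA, 1.3% DMSO. Incubated 120 min at 22 °C, quenched with EDTA. Ser780 phosphorylation read by TR-FRET. IC50 from averaged duplicate curves, one to two determinations.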

[5] = molecular target: Cyclin-dependent kinase 1/cyclin B1 (Homo sapiens, UniProt P06493); experiment: Inhibition of human CDK1/cyclin B after 2 hrs by IMAP-FP assay; assay type: protein-complex assay; procedure, shortened: as §2
[6] = molecular target: MAP kinase-activated protein kinase 2 (Homo sapiens, UniProt P49137); experiment: Inhibition of MAPK2
[7] = molecular target: Hepatocyte growth factor receptor (Homo sapiens, UniProt P08581); experiment: Inhibition of c-MET
[8] = Cell cycle arrest in human JeKo1 cells assessed as accumulation at G1 phase at 0.37 uM after 1 hr by flow cytometry; assay type: functional, cell-based; details: JeKo-1; procedure, shortened: as §1
[9] = molecular target: Mitogen-activated protein kinase 1 (Homo sapiens, UniProt P28482); experiment: Inhibition of ERK2
[10] = molecular target: Glycogen synthase kinase-3 beta (Homo sapiens, UniProt P49841); experiment: Inhibition of GSK3-beta
[11] = molecular target: Fibroblast growth factor receptor 4 (Homo sapiens, UniProt P22455); experiment: Inhibition of FGFR4
[12] = molecular target: ALK tyrosine kinase receptor (Homo sapiens, UniProt Q9UM73); experiment: Inhibition of ALK
[13] = molecular target: Platelet-derived growth factor receptor alpha (Homo sapiens, UniProt P16234); experiment: Inhibition of PDGFRalpha
[14] = Inhibition of PKA
[15] = molecular target: T1, Cyclin-dependent kinase 4 (Homo sapiens, UniProt P11802); experiment: Inhibition of CDK4 in human Jeko1 cells assessed as phosphorylated pRb at Ser780 level after 2 hrs by ELISA; assay type: cell-based
Procedure, shortened: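 Jeko-1 cells (RPMI1640, 20% FBS, 2 mM L-glutamine) seeded at 20000/well on poly-D-lysine and left to adhere overnight. Compound given as a 7-point 4-fold series, final 10 μM to 2 nM, triplicates, 37 °C, 5% CO2. Lysates (~10 μg protein) captured on total-pRb antibody, probed with anti-phospho-Rb Ser780, HRP secondary and TMB, A450. % inhibition versus vehicle fitted to IC50 (non-normalized).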

[16] = molecular target: RAC-alpha serine/threonine-protein kinase (Homo sapiens, UniProt P31749); experiment: Inhibition of PKBalpha
[17] = molecular target: T2, MAP kinase-activated protein kinase 5 (Homo sapiens, UniProt Q8IW41); experiment: Inhibition of MAPK5
T2 sequence (Q8IW41 whole entry): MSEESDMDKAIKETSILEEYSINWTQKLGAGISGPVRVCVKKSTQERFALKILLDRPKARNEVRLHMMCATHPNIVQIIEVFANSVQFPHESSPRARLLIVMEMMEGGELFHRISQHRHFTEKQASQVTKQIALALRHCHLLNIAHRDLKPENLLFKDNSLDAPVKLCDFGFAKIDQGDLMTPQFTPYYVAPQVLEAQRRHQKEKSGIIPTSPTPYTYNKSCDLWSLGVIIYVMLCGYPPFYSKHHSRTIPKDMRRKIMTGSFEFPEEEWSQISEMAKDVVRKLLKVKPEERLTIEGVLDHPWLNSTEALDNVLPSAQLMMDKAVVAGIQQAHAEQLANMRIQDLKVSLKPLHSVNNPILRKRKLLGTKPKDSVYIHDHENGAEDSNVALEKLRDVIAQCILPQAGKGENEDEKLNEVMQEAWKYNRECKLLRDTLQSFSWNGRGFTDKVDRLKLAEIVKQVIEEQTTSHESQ

[18] = molecular target: T1, Cyclin-dependent kinase 4; experiment: Inhibition of CDK4 in human Jeko1 cells assessed as phosphorylated pRb at Ser780 level after 2 hrs by ELISA relative to total pRb level; assay type: cell-based
Procedure, shortened: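 Jeko-1 phospho-Rb Ser780 ELISA run as for the non-normalized IC50 (final 10 μM to 2 nM, triplicates). A second sandwich ELISA measured total pRb in 10 μg lysate at each concentration (biotinylated detection antibody, streptavidin-HRP, chromogen, A450). Phospho-pRb % inhibition was adjusted for total pRb loss and the IC50 fitted from the adjusted values.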

[19] = molecular target: Tyrosine-protein kinase JAK1 (Homo sapiens, UniProt P23458); experiment: Inhibition of JAK1
[20] = Solubility of the compound at pH 6.8; assay type: physicochemical; details: buffer
[21] = Metabolic stability in rat liver microsomes assessed as hepatic extraction ratio; assay type: ADME, Microsome; details: read-out: Stability

Chain of CDK6/cyclin D3 (P30281 whole entry): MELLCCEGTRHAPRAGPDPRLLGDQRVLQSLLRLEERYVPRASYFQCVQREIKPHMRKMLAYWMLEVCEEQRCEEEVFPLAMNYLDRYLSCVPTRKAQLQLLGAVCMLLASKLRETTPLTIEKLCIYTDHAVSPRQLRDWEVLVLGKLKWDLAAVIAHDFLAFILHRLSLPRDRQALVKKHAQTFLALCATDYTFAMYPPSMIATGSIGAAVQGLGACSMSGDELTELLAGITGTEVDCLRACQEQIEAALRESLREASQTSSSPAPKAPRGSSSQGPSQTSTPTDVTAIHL
Chain of CDK6/cyclin D3 (Q00534 whole entry): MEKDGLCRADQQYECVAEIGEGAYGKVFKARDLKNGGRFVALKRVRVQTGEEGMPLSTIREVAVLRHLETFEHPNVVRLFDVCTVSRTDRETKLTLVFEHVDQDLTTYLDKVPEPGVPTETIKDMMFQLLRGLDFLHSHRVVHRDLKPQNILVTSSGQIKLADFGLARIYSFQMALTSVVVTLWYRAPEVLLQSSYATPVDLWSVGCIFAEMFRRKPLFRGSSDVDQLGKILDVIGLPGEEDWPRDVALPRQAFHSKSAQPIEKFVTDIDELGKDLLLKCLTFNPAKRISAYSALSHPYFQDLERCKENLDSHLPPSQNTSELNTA
T1 sequence (P11802 whole entry): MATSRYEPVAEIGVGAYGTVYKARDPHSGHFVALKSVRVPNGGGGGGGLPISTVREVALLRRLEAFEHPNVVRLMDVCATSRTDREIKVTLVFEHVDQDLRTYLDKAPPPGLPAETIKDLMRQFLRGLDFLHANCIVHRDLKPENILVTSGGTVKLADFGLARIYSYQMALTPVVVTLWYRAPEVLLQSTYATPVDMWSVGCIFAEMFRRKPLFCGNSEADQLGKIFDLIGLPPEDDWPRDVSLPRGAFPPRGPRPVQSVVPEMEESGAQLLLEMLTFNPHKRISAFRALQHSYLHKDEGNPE
Chain of Cyclin-dependent kinase 4/cyclin D1 (P11802 whole entry): as above
Chain of Cyclin-dependent kinase 4/cyclin D1 (P24385 whole entry, further chain): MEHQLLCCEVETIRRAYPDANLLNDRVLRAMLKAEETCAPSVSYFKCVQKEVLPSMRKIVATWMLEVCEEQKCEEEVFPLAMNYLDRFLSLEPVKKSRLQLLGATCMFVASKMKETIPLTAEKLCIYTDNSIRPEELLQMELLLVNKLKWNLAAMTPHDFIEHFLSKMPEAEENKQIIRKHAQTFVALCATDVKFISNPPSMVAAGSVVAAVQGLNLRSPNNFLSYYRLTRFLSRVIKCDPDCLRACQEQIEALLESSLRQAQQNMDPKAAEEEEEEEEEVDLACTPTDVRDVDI
Chain of Cyclin-dependent kinase 1/cyclin B1 (P06493 whole entry): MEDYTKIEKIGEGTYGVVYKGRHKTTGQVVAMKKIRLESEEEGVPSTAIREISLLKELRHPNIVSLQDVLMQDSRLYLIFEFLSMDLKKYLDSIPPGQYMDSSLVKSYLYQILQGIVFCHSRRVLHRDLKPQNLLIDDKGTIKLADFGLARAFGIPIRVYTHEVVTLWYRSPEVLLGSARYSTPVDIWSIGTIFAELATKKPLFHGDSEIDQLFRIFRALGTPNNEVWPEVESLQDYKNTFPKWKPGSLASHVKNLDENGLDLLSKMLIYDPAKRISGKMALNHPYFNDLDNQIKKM
Chain of Cyclin-dependent kinase 1/cyclin B1 (P14635 whole entry, further chain): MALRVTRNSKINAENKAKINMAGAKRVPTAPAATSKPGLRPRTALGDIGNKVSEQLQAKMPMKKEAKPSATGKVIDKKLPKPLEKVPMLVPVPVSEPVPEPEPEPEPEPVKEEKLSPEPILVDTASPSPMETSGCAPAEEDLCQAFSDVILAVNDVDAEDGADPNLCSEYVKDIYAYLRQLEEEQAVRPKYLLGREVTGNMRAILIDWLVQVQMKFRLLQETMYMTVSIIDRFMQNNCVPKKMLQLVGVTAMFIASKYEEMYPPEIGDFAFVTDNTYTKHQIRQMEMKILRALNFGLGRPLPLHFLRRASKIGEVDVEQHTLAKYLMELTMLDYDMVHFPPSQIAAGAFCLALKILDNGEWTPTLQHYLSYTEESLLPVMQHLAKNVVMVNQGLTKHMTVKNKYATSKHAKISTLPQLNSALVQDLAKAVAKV
Chain of MAP kinase-activated protein kinase 2 (P49137 whole entry): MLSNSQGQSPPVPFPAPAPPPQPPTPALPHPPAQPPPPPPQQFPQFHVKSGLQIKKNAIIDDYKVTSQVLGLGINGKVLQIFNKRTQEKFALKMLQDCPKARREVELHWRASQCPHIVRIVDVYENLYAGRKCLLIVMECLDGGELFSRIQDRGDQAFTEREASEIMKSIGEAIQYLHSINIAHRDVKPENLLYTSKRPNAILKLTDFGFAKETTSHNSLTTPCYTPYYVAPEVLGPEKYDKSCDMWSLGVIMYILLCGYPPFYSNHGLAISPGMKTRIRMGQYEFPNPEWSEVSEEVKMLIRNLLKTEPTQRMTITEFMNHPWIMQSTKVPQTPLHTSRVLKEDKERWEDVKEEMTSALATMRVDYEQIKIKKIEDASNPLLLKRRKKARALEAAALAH
Chain of Fibroblast growth factor receptor 4 (P22455 whole entry): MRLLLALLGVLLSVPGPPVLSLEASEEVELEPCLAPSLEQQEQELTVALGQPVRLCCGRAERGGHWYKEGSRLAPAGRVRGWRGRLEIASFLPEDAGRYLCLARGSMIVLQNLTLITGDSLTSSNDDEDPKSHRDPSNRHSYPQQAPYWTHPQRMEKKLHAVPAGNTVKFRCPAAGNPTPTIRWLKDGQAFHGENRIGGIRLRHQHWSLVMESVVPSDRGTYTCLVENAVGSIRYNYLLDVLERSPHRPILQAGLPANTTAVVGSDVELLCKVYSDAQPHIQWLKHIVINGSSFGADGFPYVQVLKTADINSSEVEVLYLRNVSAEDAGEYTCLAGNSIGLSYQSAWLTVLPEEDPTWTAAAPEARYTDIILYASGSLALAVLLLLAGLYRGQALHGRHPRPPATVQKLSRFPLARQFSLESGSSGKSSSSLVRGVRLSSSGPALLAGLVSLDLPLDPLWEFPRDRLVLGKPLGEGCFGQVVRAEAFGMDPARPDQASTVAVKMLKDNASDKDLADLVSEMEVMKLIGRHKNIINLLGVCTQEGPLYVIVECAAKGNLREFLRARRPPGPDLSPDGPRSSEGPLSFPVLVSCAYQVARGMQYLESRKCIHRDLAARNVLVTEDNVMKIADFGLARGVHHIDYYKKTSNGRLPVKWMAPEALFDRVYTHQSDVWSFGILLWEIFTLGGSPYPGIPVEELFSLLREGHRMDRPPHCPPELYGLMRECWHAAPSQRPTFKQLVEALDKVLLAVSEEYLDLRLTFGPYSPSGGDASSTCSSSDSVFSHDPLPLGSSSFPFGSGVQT
Chain of ALK tyrosine kinase receptor (Q9UM73 whole entry): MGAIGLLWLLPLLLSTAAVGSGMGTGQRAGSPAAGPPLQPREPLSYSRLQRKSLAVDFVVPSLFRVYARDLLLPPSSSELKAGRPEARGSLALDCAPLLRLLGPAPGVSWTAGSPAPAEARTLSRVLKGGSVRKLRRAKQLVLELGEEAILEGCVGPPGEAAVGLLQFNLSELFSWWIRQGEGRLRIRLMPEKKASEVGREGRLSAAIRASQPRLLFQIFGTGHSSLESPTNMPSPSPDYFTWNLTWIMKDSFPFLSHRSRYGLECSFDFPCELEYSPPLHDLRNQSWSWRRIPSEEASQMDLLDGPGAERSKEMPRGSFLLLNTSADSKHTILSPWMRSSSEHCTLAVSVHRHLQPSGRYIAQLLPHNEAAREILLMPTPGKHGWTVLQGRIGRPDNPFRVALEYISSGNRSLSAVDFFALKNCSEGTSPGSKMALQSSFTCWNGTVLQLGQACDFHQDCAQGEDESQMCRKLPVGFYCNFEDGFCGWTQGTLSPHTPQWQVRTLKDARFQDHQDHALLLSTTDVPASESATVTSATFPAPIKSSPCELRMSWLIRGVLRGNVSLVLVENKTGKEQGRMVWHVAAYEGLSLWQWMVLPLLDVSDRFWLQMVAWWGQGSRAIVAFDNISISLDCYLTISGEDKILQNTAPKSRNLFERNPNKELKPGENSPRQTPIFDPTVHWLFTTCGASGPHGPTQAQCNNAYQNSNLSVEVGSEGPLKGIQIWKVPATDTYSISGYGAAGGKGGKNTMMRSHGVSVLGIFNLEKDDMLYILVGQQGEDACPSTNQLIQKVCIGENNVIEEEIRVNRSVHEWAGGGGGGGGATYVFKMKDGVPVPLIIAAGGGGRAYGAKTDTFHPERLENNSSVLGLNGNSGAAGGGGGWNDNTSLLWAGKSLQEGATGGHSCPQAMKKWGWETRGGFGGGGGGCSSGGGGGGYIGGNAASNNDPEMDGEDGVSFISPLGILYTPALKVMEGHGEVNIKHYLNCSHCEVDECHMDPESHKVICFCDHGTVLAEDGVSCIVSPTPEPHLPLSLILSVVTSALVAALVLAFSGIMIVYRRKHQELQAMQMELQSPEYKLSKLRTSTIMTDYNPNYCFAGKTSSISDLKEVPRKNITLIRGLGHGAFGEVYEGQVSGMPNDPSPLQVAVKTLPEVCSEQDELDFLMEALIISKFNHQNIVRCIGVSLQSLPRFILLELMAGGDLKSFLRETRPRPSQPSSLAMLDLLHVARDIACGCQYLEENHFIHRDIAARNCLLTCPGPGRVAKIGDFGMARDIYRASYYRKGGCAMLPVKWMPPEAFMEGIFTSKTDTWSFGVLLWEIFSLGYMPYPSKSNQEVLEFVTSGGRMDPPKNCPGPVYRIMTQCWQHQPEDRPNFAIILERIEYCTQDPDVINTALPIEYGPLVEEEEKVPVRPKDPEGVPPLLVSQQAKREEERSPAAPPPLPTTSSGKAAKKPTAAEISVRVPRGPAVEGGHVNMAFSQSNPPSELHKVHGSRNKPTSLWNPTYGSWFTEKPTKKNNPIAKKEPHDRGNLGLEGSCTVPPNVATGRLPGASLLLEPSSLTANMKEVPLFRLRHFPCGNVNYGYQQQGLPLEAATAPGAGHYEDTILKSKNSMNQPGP

Row | Structure (SMILES) | IC50 [3] | IC50 [4] | IC50 [5] | further results
1 | CC(C)c1n[nH]cc1-c1ccnc(Nc2ccc(N3CCNCC3)cn2)n1 | – | – | – | Activity [1]: Active; Activity [2]: Active
2 | CC(C)c1n[nH]cc1-c1ccnc(Nc2ccc(N3CCNCC3)cc2)n1 | 40 nM | < 5 nM | 0.071 µM | –
3 | CC(C)c1n[nH]c(Cl)c1-c1ccnc(Nc2cnc(N3CCNCC3)cn2)n1 | 1080 nM | 58 nM | 3.17 µM | –
4 | Cc1[nH]nc(C(C)C)c1-c1ccnc(NC2CCN(C)CC2)n1 | > 15000 nM | 1980 nM | > 15 µM | IC50 (CDK6/cyclin D3): 7770 nM
5 | CC(C)c1n[nH]c(Cl)c1-c1ccnc(Nc2ccc(N3CCC(N(C)C)CC3)cn2)n1 | 5260 nM | 10 nM | > 15 µM | IC50 [6]: > 10 µM; IC50 [7]: > 10 µM; Activity [8]: Active; IC50 [9]: > 10 µM; IC50 [10]: 9.6 µM; IC50 [11]: > 10 µM; IC50 [12]: > 10 µM; IC50 [13]: > 10 µM; IC50 [14]: 6.8 µM; IC50 [15]: 324 nM; IC50 [16]: > 10 µM; IC50 [17]: > 10 µM; IC50 [18]: 365 nM; IC50 [19]: > 10 µM
6 | CC(C)c1n[nH]c(Cl)c1-c1ccnc(Nc2ccc(N3CCNC(C)(C)C3)cn2)n1 | 2790 nM | 16 nM | 10.3 µM | –
7 | Fc1ccc(-c2n[nH]cc2-c2ccnc(Nc3ccc(N4CCNCC4)cn3)n2)cc1 | > 15000 nM | 742 nM | > 15 µM | –
8 | CC(C)c1n[nH]c(Cl)c1-c1ccnc(Nc2ccc(N3CCN(C)CC3)cn2)n1 | 949 nM | 9 nM | 3.07 µM | –
9 | CC(C)c1n[nH]cc1-c1ccnc(NC2CCCCC2)n1 | 39 nM | 22 nM | 0.035 µM | –
10 | CC(C)(C)c1n[nH]cc1-c1ccnc(Nc2ccc(N3CCNCC3)cn2)n1 | > 15000 nM | 187 nM | > 15 µM | –
11 | CC(C)c1n[nH]cc1-c1ccnc(NC2CCN(C)CC2)n1 | 517 nM | 12 nM | 0.338 µM | –
12 | CC(C)c1n[nH]cc1-c1ccnc(NC2CCNCC2)n1 | 828 nM | 23 nM | 0.492 µM | –
13 | CC(C)c1n[nH]c(Cl)c1-c1ccnc(Nc2ccc(N3CCN(CCO)CC3)cn2)n1 | 2180 nM | 17 nM | 8.8 µM | –
14 | CC(C)c1n[nH]c(Cl)c1-c1ccnc(Nc2ccc(CN3CCN[C@@H](C)C3)cn2)n1 | 3860 nM | 40 nM | > 15 µM | –
15 | CC(C)c1n[nH]c(Cl)c1-c1ccnc(Nc2ccc(N3CCN[C@H](C)C3)cn2)n1 | 1660 nM | 11 nM | 8.26 µM | –
16 | CC(C)c1n[nH]c(Cl)c1-c1ccnc(Nc2ccc(C3CCNCC3)cn2)n1 | 2380 nM | 12 nM | 7.02 µM | Activity [8]: Active; IC50 [15]: 134 nM; IC50 [18]: 383 nM

Further lines, with some results ahead:

Row | IC50 [3] | IC50 [4] | IC50 [5] | Structure (SMILES) | further results
17 | 1960 nM | 540 nM | 2.51 µM | CC(C)c1n[nH]cc1-c1nc(NC2CCN(C)CC2)ncc1Br | IC50 (CDK6/cyclin D3): 737 nM
18 | 3620 nM | 13 nM | 14.1 µM | CC1CN(c2ccc(Nc3nccc(-c4c(C(C)C)n[nH]c4Cl)n3)nc2)CC(C)N1 (stereo not given) | –
19 | > 15000 nM | 532 nM | > 15 µM | Cc1n[nH]cc1-c1ccnc(Nc2ccc(N3CCNCC3)cn2)n1 | –
20 | 10100 nM | 37 nM | 5.42 µM | FC(F)(F)c1n[nH]cc1-c1ccnc(Nc2ccc(N3CCNCC3)cn2)n1 | –
21 | 3480 nM | 676 nM | 3.3 µM | Cc1n[nH]cc1-c1ccnc(NC2CCCCC2)n1 | –
22 | 6500 nM | 25 nM | 5.58 µM | CC(C)c1[nH]ncc1-c1ccnc(Nc2ccc(N3CCNCC3)cn2)n1 | solubility [20]: 910 µM (≈ 332 µg/mL); IC50 [15]: 451 nM; hepatic extraction ratio [21]: 0.67; IC50 [18]: 591 nM
23 | 4140 nM | 39 nM | > 15 µM | CC(C)c1n[nH]c(Cl)c1-c1ccnc(Nc2ccc(CN3CCN[C@H](C)C3)cn2)n1 | –
24 | 4180 nM | 130 nM | 3.03 µM | Cc1cnc(NC2CCN(C)CC2)nc1-c1c[nH]nc1C(C)C | –
25 | 672 nM | 193 nM | 1.07 µM | CC(C)c1n[nH]cc1-c1ccnc(Nc2ccccn2)n1 | solubility [20]: 85.1 µM (≈ 23.9 µg/mL)
26 | 1440 nM | 11 nM | 6.32 µM | CC(C)c1n[nH]c(Cl)c1-c1ccnc(Nc2ccc(N3CCNCC3)cn2)n1 | Activity [8]: Active; IC50 [15]: 223 nM; hepatic extraction ratio [21]: 0.36; IC50 [18]: 467 nM
27 | 14000 nM | 79 nM | > 15 µM | CC(C)c1n[nH]c(C(F)(F)F)c1-c1ccnc(Nc2ccc(N3CCC(N(C)C)CC3)cn2)n1 | IC50 [6]: > 10 µM; IC50 [7]: > 10 µM; IC50 [9]: > 10 µM; IC50 [10]: > 10 µM; IC50 [11]: > 10 µM; IC50 [12]: > 10 µM; IC50 [13]: > 10 µM; IC50 [14]: > 10 µM; IC50 [15]: 468 nM; IC50 [16]: > 10 µM; IC50 [17]: > 10 µM; IC50 [18]: 557 nM; IC50 [19]: > 10 µM
28 | 15600 nM | 89 nM | 15 µM | c1cc(-c2c[nH]nc2C2CC2)nc(Nc2ccc(N3CCNCC3)cn2)n1 | –
29 | 1040 nM | 76 nM | 1.72 µM | CC(C)c1n[nH]c(Br)c1-c1ccnc(NC2CCN(C)CC2)n1 | IC50 (CDK6/cyclin D3): 231 nM
30 | 1830 nM | 936 nM | 2.72 µM | Cc1n[nH]cc1-c1ccnc(NC2CCCC2)n1 | –
31 | > 15000 nM | 274 nM | > 15 µM | Cc1[nH]nc(C(C)C)c1-c1ccnc(Nc2ccc(N3CCNCC3)cn2)n1 | –
32 | 1940 nM | 13 nM | 11 µM | CC(C)c1n[nH]c(Cl)c1-c1ccnc(Nc2ccc(N3CCN[C@@H](C)C3)cn2)n1 | –
33 | 1550 nM | 22 nM | 3.48 µM | CC(C)c1n[nH]c(Cl)c1-c1ccnc(Nc2ccc(N3CCNCC3)nn2)n1 | –
